This is a sample that favours compounds with a hit; in the whole collection about 3.6% have one here.
HSF1 inhib = HSF1 inhibitors in luciferase reporter cells, primary screen, cell-based, NIH3T3, luminescence; NIH3T3-HGL HSE-luciferase, MG132-induced, luminescence 8 h; stronger effect = lower value; activity change, negative = inhibition, % at 7.5 µM (by protocol); 300,000 compounds, 0.77% hits; AID 2098, 2009;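 active means more than half of replicate wells show activity change below -50%, luminescence cut by over half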;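 further: luciferase reports HSF-1 transcriptional activity via heat shock element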
STAT3 activator = IL-6 driven STAT3 reporter potentiators, primary screen, U3A cells, luciferase, luminescence, MLSCN library; activation (% of control), % at 5.6 µM; IL-6 STAT3-luciferase reporter; 100% = signal with IL-6 EC80 alone; 190,000 compounds, 0.91% hits; AID 871, 2007;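 active means activation above the screen-wide mean of compound activation plus 3 SD, cut at about 130% in these data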
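Material: STAT3-luciferase reporter U3A cells. Controls: IL-6-treated wells, 100% activation. Read-out: % activation versus median of IL-6-stimulated wells. Probe or stimulus: IL-6 stimulus at 33 ng/mL final. Timing: compound 1 h, then IL-6 6 h at 37 °C. Signal: reporter luminescence signal.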
AHR act = AHR activators, primary screen, cell-based, luminescence, luciferase reporter, human. activation, % at 5 µM. Aryl hydrocarbon receptor (Homo sapiens), P35869. 320,000 compounds, 2.5% hits. AHR-responsive luciferase reporter cells. AID 2796, 2010; in the data active means activation above about 47%
PERK inhibitor = block of dimerizer-induced PERK translation repression, primary screen, PERK inhibitor project, CHO PERK-DD cells, SEAP luminescence, HTS; CHO PERK-DD fusion, SEAP luminescence translation reporter; inhibition, % at 5.6 µM; 220,000 compounds, 0.17% hits; AID 1416, 2008;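 active means inhibition above the mean inhibition of all tested compounds plus 3 SD, set separately per screening campaign, cut at about 2.9% in these data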;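 further: PERK kinase domain activated by AP20187 dimerizer at 100 nM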
PolyA inhibitor = polyadenylation inhibitors in yeast reporter cells, primary screen, luminescence, S. cerevisiae; AID 1875, 2009; 300,000 compounds, 0.02% hits; activity score, % at 12 µM; S. cerevisiae SKY197-pL101 polyadenylation reporter, beta-gal luminescence; efflux-impaired pdr1/pdr3 knockout yeast; score 100 = 6 SD above DMSO;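 active means lowest replicate activity score at least 50, where 100 means six control SD above control mean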;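 further: yeast exposed to compound for 9 h at 30 °C; higher score means more reporter readthrough which indicates perturbed polyadenylation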
Hsp70 activator = Hsp70 transcriptional activators, primary screen, cell-based, HeLa, Hsp70 promoter luciferase, luminescence, 10 µM; 200,000 compounds, 0.04% hits; activation, % at 10 µM; HeLa Hsp70 promoter luciferase reporter; scaled: vehicle 0, proteasome-inhibitor control 100%; AID 1203, 2008;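 active means activation above the mean across all tested compounds plus 3 SD, cutoff set per campaign, cut at about 5.5% in these data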
Of the large screens only hits and unclear results are named; the others gave an inactive call.

O=C(COC(=O)c1ccc(F)cc1F)NCc1ccc2c(c1)OCO2	none (no result: HSF1 inhib, STAT3 activator, PERK inhibitor, PolyA inhibitor, Hsp70 activator)
Cc1cccc(-n2nnc3cnn(C)c3c2=O)c1	AHR act 60
FCCCOc1ccc(-c2ccnc(-c3ccccc3)n2)cc1	AHR act 52
CCOc1ccc(NC(=S)Nc2cc(-c3ccccc3)[nH]n2)cc1	AHR act 78
NNC(=O)c1cc(-c2ccccc2)sc1N	AHR act 56 (no result: STAT3 activator, Hsp70 activator)
CC(=O)Nc1ccc(NC(=O)COC(=O)c2cc(S(=O)(=O)N(C)C)ccc2N2CCCC2)cc1	none (no result: STAT3 activator, PERK inhibitor, Hsp70 activator)
CN(C)/C=C(/C(=O)c1ccccc1)n1cncn1	none
CCOc1ccc(NC(=S)N2CCC(NC(=O)C3CCCCC3)CC2)cc1	none (no result: STAT3 activator, PERK inhibitor, Hsp70 activator)
CCn1nc(C)cc1C(=O)N1CCc2c([nH]c3ccccc23)C1c1cc(F)ccc1F (configuration not stated)	STAT3 activator 150
Cc1ccc(C2/C(=C(/O)c3ccc4c(c3)CC(C)O4)C(=O)C(=O)N2CCCn2ccnc2)cc1 (configuration not stated)	none (no result: STAT3 activator, PERK inhibitor, Hsp70 activator)
Cc1ccc(C)c(OCCC(=O)OCC(=O)Nc2cccc(S(=O)(=O)N3CCCC3)c2)c1	none (no result: STAT3 activator, PERK inhibitor, Hsp70 activator)
COc1ccccc1NC(=O)[C@@H]1CCCN1S(=O)(=O)c1ccc(Cl)cc1	none (no result: HSF1 inhib, STAT3 activator, PERK inhibitor, PolyA inhibitor, Hsp70 activator)
CCCSCCCNC(=O)Cn1c(=O)c2cccn2c2ccccc21	none (no result: STAT3 activator, PERK inhibitor, Hsp70 activator)
CCOc1ccc(NC(=O)[C@H](Cc2ccccc2)NC(=O)C2CCNCC2)cc1	none (no result: STAT3 activator, PERK inhibitor, Hsp70 activator)
Cn1c(/C(C#N)=C(\O)c2ccc(Br)s2)nc2ccccc21	AHR act 52 (no result: STAT3 activator, PERK inhibitor, Hsp70 activator)
Cc1ccc(Cn2ncc3c(N4CCN(C)CC4)ncnc32)cc1	HSF1 inhib -74.6
O=Cc1cccc2ccc3cccc(C(=O)O)c3c12	none (no result: STAT3 activator, PERK inhibitor, Hsp70 activator)
COc1ccc(C(N)=O)cc1NC(=O)c1cccc(F)c1	AHR act 61
COc1cc2sc3ccc(-c4ccc(CN5CCOCC5)cc4)cc3c(=O)c2cc1OC	AHR act 52 (no result: HSF1 inhib, STAT3 activator, PERK inhibitor, PolyA inhibitor, Hsp70 activator)
CCc1nccn1Cc1cc(C=O)ccc1OC	none
CN1N=C2c3ccccc3CCC2C1c1ccc(F)cc1 (configuration not stated)	AHR act 76 (no result: STAT3 activator, Hsp70 activator)
CC1CCc2c(sc3ncnc(NCCCOC(C)C)c23)C1 (configuration not stated)	AHR act 61
Clc1ccc(-c2nc3cnccn3c2NC2CCCC2)cc1	AHR act 51
Cc1oc2c(c1C(=O)NCc1cccnc1)C(=O)c1ccccc1C2=O	HSF1 inhib -95, PolyA inhibitor inconclusive (no result: STAT3 activator)
CC(Oc1ccc2c(c1)oc(=O)c1ccccc12)C(=O)NCCN1CCOCC1 (configuration not stated)	none (no result: STAT3 activator, PERK inhibitor, Hsp70 activator)
Cc1cc(C)nc(NC(=O)Cc2ccc(Br)cc2)n1	none
O=C(c1ccco1)[C@@H]1[C@@H]2C(=O)N(c3ccc(F)cc3)C(=O)[C@@H]2C2c3ccccc3C=CN21 (some centres not stated)	STAT3 activator 134, PERK inhibitor 3.0
COc1cccc(CC(=O)N[C@@H](CCSC)c2nc3ccccc3[nH]2)c1	HSF1 inhib -54
Cc1cc(=O)[nH]c(Nc2ccc(N(C)C)cc2)n1	AHR act 55 (no result: STAT3 activator, PERK inhibitor, Hsp70 activator)
CSc1nc(Sc2ccc(Cl)cc2)c2ccccc2n1	PERK inhibitor 2.9
COc1cc(OC)c2c(=O)cc(-c3ccccc3)oc2c1	none (no result: STAT3 activator)
c1ccc2c(c1)ncn2-c1ccc(-c2ccnc3ncnn23)cc1	none
CNC(=O)C1(C(F)(F)F)C/C(=C\CCO)CCCO1 (configuration not stated)	none (no result: STAT3 activator, PERK inhibitor, Hsp70 activator)
Cn1c(C(=O)NCC2CCCO2)cc2c(=O)[nH]c3ccccc3c21 (configuration not stated)	none
COc1cc2c(cc1OC)C1(CCCC1)C(N)=C2C#N	AHR act 48 (no result: HSF1 inhib, PolyA inhibitor)
COc1c(C(=O)Nc2ccc(Br)cn2)ccc2ccccc12	none (no result: STAT3 activator, PERK inhibitor, Hsp70 activator)
O=C(O)c1cc([N+](=O)[O-])ccc1NCc1cccnc1	none (no result: STAT3 activator, PERK inhibitor, Hsp70 activator)
O=c1cc[nH]c2c1ccc1cccnc12	none (no result: STAT3 activator, PERK inhibitor, Hsp70 activator)
Cc1cc(/C=N/NC(=O)c2ccsc2)c(C)n1-c1cnccn1	AHR act 77
Cc1ccc(NC(=O)c2cccc(-n3cnnn3)c2)cc1Cl	AHR act 56 (no result: HSF1 inhib, STAT3 activator, PERK inhibitor, PolyA inhibitor, Hsp70 activator)
COc1ccc(NC2CCCN(C(=O)CSc3ccccn3)C2)cc1OC (configuration not stated)	none (no result: STAT3 activator, PERK inhibitor, Hsp70 activator)
CCN1C(=O)CC(N2CCOCC2)C1=O (configuration not stated)	PERK inhibitor 3.0
Clc1ccc(Nc2ncnc3ccc(Br)cc23)cc1	AHR act 67
CC(C)c1ccc2[nH]c(O)c(N=NC(=S)NCCc3ccccc3)c2c1	none
Cc1sc(N)nc1-c1ccc2c(c1)OCCO2	none (no result: STAT3 activator, PERK inhibitor, Hsp70 activator)
O=C(Cn1cc(C(=O)c2ccco2)c2ccccc21)NC1CCCCC1	HSF1 inhib -87
COC(=O)Cc1cc(=O)[nH]c(/N=C(\N)Nc2ccc(C)cc2C)n1	none
Cc1nn(C(C)C(=O)N2CCc3ccccc32)c(C)c1[N+](=O)[O-] (configuration not stated)	AHR act 63
Cc1c(/C(O)=C2/C(=O)C(=O)N(Cc3cccnc3)C2c2ccccn2)cnn1-c1ccccc1 (configuration not stated)	HSF1 inhib -76
CCN(CC)C(=O)Cn1cc(C(=O)C(=O)N2CCCc3ccccc32)c2ccccc21	AHR act 70 (no result: HSF1 inhib, PolyA inhibitor)
COCCn1c(=S)[nH]c2cc(C(=O)N3CCCC(C)C3)ccc2c1=O (configuration not stated)	none (no result: STAT3 activator, PERK inhibitor, Hsp70 activator)
Cc1ccccc1C(=O)Oc1ccccc1N1C(=O)C2CC=CCC2C1=O (configuration not stated)	AHR act 75
COc1ccc(CC(=O)N/N=C(\C)CC(=O)Nc2ccc3c(c2)OCCO3)cc1OC	none (no result: STAT3 activator, PERK inhibitor, Hsp70 activator)
O=C(CN1C2=NCCN2c2ccccc21)c1ccc2c(c1)OCO2	none
CCCOP(=O)(OCCC)C(Nc1ccc(C(C)C)cc1)c1ccc([N+](=O)[O-])cc1 (configuration not stated)	AHR act 60
COc1cc(OC)c2c(=O)cc(-c3cccnc3)oc2c1	AHR act 62 (no result: STAT3 activator, Hsp70 activator)
COc1ccc(N=CC2=C(O)c3ccccc3C2=O)c(OC)c1	HSF1 inhib -73, AHR act 54
CCOc1ccc(Nc2nc3c(C)cccc3cc2C#N)cc1	AHR act 50.1 (no result: STAT3 activator, PERK inhibitor, Hsp70 activator)
CN(C)c1ccc(NC(=O)c2ccc3nc[nH]c3c2)cc1	none (no result: STAT3 activator, PERK inhibitor, Hsp70 activator)
N#CC1=C(N)Oc2n[nH]c(-c3ccccc3)c2C1c1cccc(OC(=O)N2CCOCC2)c1 (configuration not stated)	none (no result: HSF1 inhib, PolyA inhibitor)
C=CCOc1ccccc1CN1CCC(n2nccc2NC(=O)c2ccccc2)CC1	none (no result: STAT3 activator, PERK inhibitor, Hsp70 activator)
COc1ccc(C(=O)OC(C)C(=O)NC2CCCc3ccccc32)cc1OC (configuration not stated)	none (no result: HSF1 inhib, STAT3 activator, PERK inhibitor, PolyA inhibitor, Hsp70 activator)
COc1cccc(C=Nc2cc(C)cc(C)c2)c1O	none

Compound activity deposited in PubChem BioAssay by several laboratories.
